Myeloid diff MLP: myeloid differentiation induction; ER-HoxA9 myeloid progenitors, lysozyme-GFP differentiation, flow cytometry; calls only at 10 µM; hit rate 1% among 360,000; AID 624256;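 active means normalized GFP-positive differentiation at or above the plate's own cutoff, the solvent-only control mean plus 3 SD; inconclusive means no clear call, values can overlap the other calls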;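 further: cells exposed to compound for four days before flow analysis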
GAA850 FXN act: activators of GAA850 frataxin (FXN) promoter | HEK293 lucGAA850 FXN promoter luciferase reporter, 24 h; percent of 10 µM SAHA response | activation, % at 6 µM | hit rate 0.56% among 360,000 | AID 540364;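 active means activation above the average of all compounds screened plus 3 SD, cutoff fixed separately per campaign, cut at about 7.5% in these data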
NR2E3 ag-1: agonists of human NR2E3 nuclear receptor; CHO-S Gal4-NCOR/VP16-NR2E3 two-hybrid, luciferase; Q9Y5X4; AID 602229; hit rate 0.35% among 360,000; inhibition of corepressor binding, % at 3.98 µM;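 active means inhibition above the mean of all tested compounds plus 3 SD, cut at about 70% in these data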;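 further: higher means lower luciferase signal from less NR2E3 corepressor binding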
Target sequence (Q9Y5X4 whole entry, looked up, the tested form may be a part): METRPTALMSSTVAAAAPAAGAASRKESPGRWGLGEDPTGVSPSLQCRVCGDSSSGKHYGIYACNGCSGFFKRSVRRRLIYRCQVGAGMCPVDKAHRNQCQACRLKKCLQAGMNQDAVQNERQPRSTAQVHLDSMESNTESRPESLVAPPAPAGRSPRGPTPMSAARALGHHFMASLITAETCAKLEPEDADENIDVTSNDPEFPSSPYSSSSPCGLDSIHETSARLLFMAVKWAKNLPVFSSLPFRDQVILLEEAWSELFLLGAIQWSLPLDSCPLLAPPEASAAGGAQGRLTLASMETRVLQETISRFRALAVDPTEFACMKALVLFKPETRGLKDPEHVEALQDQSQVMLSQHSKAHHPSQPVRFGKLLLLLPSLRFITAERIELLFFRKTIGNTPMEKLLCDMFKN
T cell HTS: T cell immune modulators affecting CD8 T cell-vesicle binding; 2C CD8+ T cell-vesicle binding, flow cytometry; active compounds read low; response (vesicle binding), % at 7 µM; hit rate 0.068% among 330,000; AID 2052;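 active means response, share of CD8 T cells binding vesicles, and their 90th percentile fluorescence all below set limits, cut at about 80% in these data, passing the limit was not always enough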;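 further: values below 100% mean blocked vesicle binding to the CD8+ T cells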
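System: murine 2C transgenic CD8+ T lymphocytes; also added: QL9-loaded Drosophila micro-vesicles; times: binding 1.5 h at 37 °C; measured by: flow cytometry, PE anti-B7-1 (FL2) versus Alexa647 anti-CD8 (FL8), PFA-fixed; control set: Peptide-free naked vesicles (low) and QL9 vesicles with 0.7% DMSO vehicle (high)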
NR2E3 ag-2: activates human photoreceptor nuclear receptor NR2E3 | Q9Y5X4 | GST-NR2E3/biotin-RetCOR TR-FRET, 1536-well | inhibition of corepressor binding, % at 4.78 µM | hit rate 0.12% among 320,000 | AID 2300;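 active means percent inhibition above the cutoff of mean plus 3 SD of all tested compounds, set per screening campaign, cut at about 20% in these data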
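Format: 1536-well format; test system: GST-NR2E3 and biotin-RetCOR proteins; read-out basis: percent inhibition of TR-FRET ratio; timing: 5 h incubation at 4 °C; detection: time-resolved FRET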
GAA30 FXN cntr: GAA30 FXN promoter activation counter-screen; hit rate 66% among 1,900; activation, % at 6 µM; AID 588350; shares compounds with GAA850 FXN act; HEK293 lucGAA30 FXN promoter luciferase, 24 h; DMSO = 0%, 5 µM ipriflavone = 100%;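 active means mean activation above the mean of solvent-only control wells plus 3 SD, cut at about 22% in these data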;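 further: counterscreen of GAA850 promoter hits where activity marks nonselective or luminescence artifacts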
FXN GAA850 conf: GAA850 FXN promoter activation confirmation | shares compounds with GAA850 FXN act | HEK293 lucGAA850 FXN promoter luciferase reporter, 24 h; 100% = activation by SAHA | activation, % at 6 µM | hit rate 86% among 1,900;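 active means mean activation above a set limit taken from the primary screen, cut at about 8% in these data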
A number is an active result; n = inactive; u = inconclusive; x = no result shown. This is a sample that favours compounds with a hit; in the whole collection about 2% have one here.

SMILES | Myeloid diff MLP | GAA850 FXN act | NR2E3 ag-1 | T cell HTS | NR2E3 ag-2 | GAA30 FXN cntr | FXN GAA850 conf
Cc1ccc(C=C2C(Cl)=C(Cl)C(Cl)=C2Cl)cc1 | x | x | x | n | n | x | x
CC(C)NC(=O)c1cc(C2CCCCN2S(=O)(=O)c2ccccc2)on1 (stereo not given) | n | n | n | x | x | x | x
CCOC(=O)c1cc2c(=O)n3ccccc3nc2n(CCOC)c1=NC(=O)C(C)(C)C | n | 10 | n | n | n | 92 | 35
CCOC(=O)c1c(C)nc2c(C)cccn12 | n | n | n | n | n | x | x
COc1ccccc1-c1nc(-c2ccc(C)nc2OC)no1 | n | 8.8 | n | n | n | 121 | 40
Cc1sc2ncnc(N3CCC(C(=O)Nc4nc(-c5ccc(F)cc5)cs4)CC3)c2c1C | n | n | n | n | n | x | x
CCOC(=O)c1cnc2cc3c(cn2c1=O)CCCC3 | n | 8.2 | n | n | n | 98 | 34
Cc1ccc(N(C(=O)Cn2nnc(-c3ccc(C)o3)n2)C(C(=O)NC2CCCC2)c2ccncc2)cc1 (stereo not given) | n | n | n | n | n | x | x
N#CC(=C(O)CN1CCN(c2ccccc2F)CC1)c1nc(-c2ccc(Cl)cc2)cs1 | n | n | n | x | x | x | x
C/C(=N\N=C\c1ccccc1F)c1nnn(-c2nonc2N)c1C | n | 10 | n | n | n | 88 | 31
Cn1/c(=N\NC(=O)c2ccccc2Cl)sc2ccccc21 | n | 8.1 | n | n | n | 104 | 27
CC1Cc2ccccc2N1C(=O)COc1ccc2c(c1)OCO2 (stereo not given) | n | 8.0 | n | n | n | 79 | 24
Cc1ccc(NC(=O)CSc2nn(-c3ccc(Cl)cc3)c(=S)s2)cc1S(=O)(=O)N(C)C | n | 10 | n | n | n | n | n
Cc1[nH]c2ccccc2c1C(=O)/C=C/c1ccccc1Cl | n | 7.7 | n | n | n | 117 | 44
Fc1ccc(-c2cnn3c(-c4ccncc4)ccnc23)cc1 | n | 8.6 | n | n | n | 96 | 30
CCOc1ccc(CCN2C(=O)C(=O)N([C@@H](Cc3ccccc3)CN3CCC[C@H]3CN3C(=O)C(=O)NC[C@@H]3Cc3ccccc3)C[C@@H]2Cc2ccc(O)cc2)cc1 | n | x | n | x | x | x | x
N#CCn1cnc2sc(-c3ccccc3)cc2c1=O | n | 9.2 | n | n | n | 76.4 | 27.9
CCOC(=O)c1cnc(SCc2ccc(C(C)(C)C)cc2)nc1N | n | n | n | n | n | x | x
CC1(C)OC(=O)C(=CNc2ccc(F)cc2)C(=O)O1 | n | n | n | n | n | x | x
COc1ccccc1NC(=O)N(Cc1ccccc1)c1ccccn1 | n | 9.7 | n | n | n | 38 | 20
O=C(Nc1cc(S(=O)(=O)N2CCCCC2)ccc1N1CCOCC1)c1ccc(C(F)(F)F)cc1 | n | n | n | n | n | x | x
Cc1ccc2c(c1)C(c1ccccc1)N(C(=O)c1ccc3c(c1)OCO3)CC(=O)N2 (stereo not given) | n | n | n | n | n | x | x
CCc1nc(SCC(=O)Nc2cc(C)on2)c2c(C)c(C)sc2n1 | n | n | n | n | n | x | x
CN(C)CCNc1ccc2ncn3c4ccc(O)cc4c(=O)c1c23 | x | 8.4 | n | x | x | n | 26
c1ccc2oc(-c3ccn[nH]3)cc2c1 | n | 8.0 | n | n | n | 122 | 38
COC(=O)c1cn(NC(=O)c2cc(OC)cc(OC)c2)c(=O)c2ccccc12 | n | n | n | n | n | x | x

Bioassay records: PubChem, several laboratories
